Data as given in ChEMBL document CHEMBL2417534, “Discovery and SAR of a novel series of GIRK1/2 and GIRK1/4 activators” (Bioorg Med Chem Lett, 2013).

Tests used:
[1] = molecular target: T1, Kir3.1/Kir3.4 (Homo sapiens, UniProt P48544+P48549); assay: Activation of GIRK1/4 (unknown origin) by cell-based thallium flux assay
T1 sequence (P48549 whole entry): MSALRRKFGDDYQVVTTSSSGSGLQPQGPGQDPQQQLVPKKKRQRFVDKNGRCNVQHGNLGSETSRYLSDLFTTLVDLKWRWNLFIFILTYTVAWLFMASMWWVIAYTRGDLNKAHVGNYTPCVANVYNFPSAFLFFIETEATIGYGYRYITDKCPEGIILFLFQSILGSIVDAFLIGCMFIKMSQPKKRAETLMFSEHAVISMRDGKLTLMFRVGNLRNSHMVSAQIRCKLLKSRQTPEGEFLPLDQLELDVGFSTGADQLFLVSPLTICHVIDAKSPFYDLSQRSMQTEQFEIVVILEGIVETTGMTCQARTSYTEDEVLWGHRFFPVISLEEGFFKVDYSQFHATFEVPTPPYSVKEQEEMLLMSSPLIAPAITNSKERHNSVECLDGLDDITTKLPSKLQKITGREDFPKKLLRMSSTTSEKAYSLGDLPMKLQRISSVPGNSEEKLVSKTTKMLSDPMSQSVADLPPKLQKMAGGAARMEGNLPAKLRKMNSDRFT
T1 sequence (P48544 whole entry): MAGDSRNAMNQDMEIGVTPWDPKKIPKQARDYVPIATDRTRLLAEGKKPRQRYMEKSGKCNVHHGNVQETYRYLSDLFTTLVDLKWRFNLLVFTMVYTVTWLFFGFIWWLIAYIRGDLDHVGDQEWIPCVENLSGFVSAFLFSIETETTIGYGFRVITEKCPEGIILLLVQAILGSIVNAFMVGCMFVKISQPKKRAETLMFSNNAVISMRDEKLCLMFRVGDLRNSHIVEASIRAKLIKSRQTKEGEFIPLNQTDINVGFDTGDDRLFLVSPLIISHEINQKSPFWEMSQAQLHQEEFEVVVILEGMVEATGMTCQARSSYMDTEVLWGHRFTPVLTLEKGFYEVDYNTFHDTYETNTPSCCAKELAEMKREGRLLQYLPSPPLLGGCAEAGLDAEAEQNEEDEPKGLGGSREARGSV
Method in brief: (§1)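 Loaded with 0.5 μM Thallos-AM for ~60 min at room temperature in HEPES-buffered HBSS pH 7.4. Compounds (11-point, threefold dilutions) added 4 min before a thallium sulfate/bicarbonate stimulus. Fluorescence read at 1 Hz, F/F0 minus vehicle, slope after stimulus. Potency from triplicates. Efficacy normalised to reference activator set at 100%.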

[2] = molecular target: T2, Kir3.1/Kir3.2 (Homo sapiens) (UniProt P48549+P48051); assay: Activation of GIRK1/2 (unknown origin) by cell-based thallium flux assay relative to control; method in brief: as §1
[3] = molecular target: T3, Kir3.1/Kir3.2 (Homo sapiens, UniProt P48051+P48549); assay: Activation of GIRK1/2 (unknown origin) by cell-based thallium flux assay
T3 sequence (P48549 whole entry): T1 sequence (P48549 whole entry)
T3 sequence (P48051 whole entry): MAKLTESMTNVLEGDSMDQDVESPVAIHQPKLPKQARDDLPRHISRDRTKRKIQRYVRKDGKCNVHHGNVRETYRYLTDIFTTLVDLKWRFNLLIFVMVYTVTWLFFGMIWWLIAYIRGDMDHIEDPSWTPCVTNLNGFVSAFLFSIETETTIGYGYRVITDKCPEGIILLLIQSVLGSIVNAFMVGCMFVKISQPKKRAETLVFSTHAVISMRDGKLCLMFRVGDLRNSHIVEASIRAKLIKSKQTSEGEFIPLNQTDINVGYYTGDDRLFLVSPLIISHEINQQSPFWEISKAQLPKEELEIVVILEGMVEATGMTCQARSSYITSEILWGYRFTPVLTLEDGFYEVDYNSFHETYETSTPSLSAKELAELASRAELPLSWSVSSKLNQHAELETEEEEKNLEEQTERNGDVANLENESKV
Method in brief: (§2)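 Loaded with 0.5 μM Thallos-AM for ~60 min at room temperature in HEPES-buffered HBSS pH 7.4. Fluorescence read at 1 Hz, F/F0 minus vehicle, slope after stimulus. Potency from triplicates. Efficacy normalised to reference activator set at 100%.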

[4] = molecular target: T4, Kir3.1/Kir3.4 (Homo sapiens) (UniProt P48549+P48544); assay: Activation of GIRK1/4 (unknown origin) by cell-based thallium flux assay relative to control; method in brief: as §1
[5] = molecular target: T3, Kir3.1/Kir3.2; assay: Activation of GIRK1/2 (unknown origin) transfected in HEK293 cells after 4 mins by thallium flux-based fluorescence assay; type: cell-based; method in brief: as §2
[6] = molecular target: T1, Kir3.1/Kir3.4; assay: Activation of GIRK1/4 (unknown origin) transfected in HEK293 cells after 4 mins by thallium flux-based fluorescence assay; type: cell-based; method in brief: as §1
[7] = molecular target: T2, Kir3.1/Kir3.2 (Homo sapiens); assay: Activation of GIRK1/2 (unknown origin) transfected in HEK293 cells at 20 uM after 4 mins by thallium flux-based fluorescence assay relative to ML297; type: cell-based
Method in brief: (§3)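 Single-concentration thallium flux in HEK-293 cells stably expressing GIRK1/GIRK2 or GIRK1/GIRK4, loaded with 0.5 μM Thallos-AM for ~60 min at room temperature. 20 μM compound in 0.2% DMSO/HEPES-buffered HBSS (pH 7.4) added, followed 4 min later by a Tl2SO4 bicarbonate stimulus. Read-out is the slope of F/F0 after stimulus, vehicle-subtracted, expressed relative to reference activator.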

[8] = molecular target: T4, Kir3.1/Kir3.4 (Homo sapiens); assay: Activation of GIRK1/4 (unknown origin) transfected in HEK293 cells at 20 uM after 4 mins by thallium flux-based fluorescence assay relative to ML297; type: cell-based; method in brief: as §3
[9] = molecular target: T3, Kir3.1/Kir3.2; assay: Activation of recombinant human GIRK1/2 expressed in Xenopus oocytes by two-electrode voltage clamp method; type: cell-based, Oocyte
[10] = molecular target: T1, Kir3.1/Kir3.4; assay: Activation of recombinant human GIRK1/4 expressed in Xenopus oocytes by two-electrode voltage clamp method; type: cell-based, Oocyte

SMILES | EC50 [5] [µM] | EC50 [6] [µM] | Efficacy [7] [%] | Efficacy [8] [%] | further results
Cc1ccc(NC(=O)Cc2ccccc2Cl)cc1S(=O)(=O)N(C)C | – | – | – | – | EC50 [1]: 1.1 µM; Efficacy [2]: 110%; EC50 [3]: 1.1 µM; Efficacy [4]: 104%
COc1ccc(OC)c(NC(=O)Nc2ccc(C)c(S(=O)(=O)N(C)C)c2)c1 | > 10 | > 10 | – | – | –
Cc1ccc(NC(=O)Nc2ccccc2)cc1S(=O)(=O)N(C)C | – | – | 94 | 100 | –
Cc1ccc(NC(=O)Nc2ccc(C(F)(F)F)cc2)cc1S(=O)(=O)N(C)C | 1.5 | > 10 | 26 | – | –
COc1ccc(NC(=O)Nc2ccc(C)c(S(=O)(=O)N(C)C)c2)cc1 | 1.7 | 5.6 | 101 | 104 | –
O=C(Cc1ccccc1Cl)Nc1ccc(Cl)cc1 | > 10 | > 10 | – | – | –
Cc1ccc(NC(=O)Nc2cccc(F)c2)cc1S(=O)(=O)N(C)C | 1.1 | 1.8 | 89 | 55 | –
O=C(Cc1ccccc1Cl)Nc1ccc(C(F)(F)F)cc1 | > 10 | 2.1 | – | 20 | –
Cc1ccc(NC(=O)Nc2ccc(Cl)cc2)cc1S(=O)(=O)N(C)C | 3.3 | 2.8 | 92 | 72 | –
CN(C)S(=O)(=O)c1cccc(NC(=O)Cc2ccccc2Cl)c1 | – | – | – | – | EC50 [1]: 1.6 µM; Efficacy [2]: 55%; EC50 [3]: 3.3 µM; Efficacy [4]: 123%
Cc1ccc(NC(=O)Cc2ccccc2Br)cc1S(=O)(=O)N(C)C | – | – | – | – | EC50 [1]: 1.6 µM; Efficacy [2]: 108%; Efficacy [4]: 114%
CS(=O)(=O)c1cc(NC(=O)Cc2ccccc2Cl)ccc1F | > 10 | > 10 | – | – | –
O=C(Cc1ccccc1Cl)Nc1cccc(OC(F)F)c1 | > 10 | – | – | 119 | –
CC(C)(C)c1cccc(NC(=O)Cc2ccccc2Cl)c1 | – | – | 44 | 76 | –
Cc1ccc(NC(=O)Nc2ccccc2Cl)cc1S(=O)(=O)N(C)C | 2.7 | 6.8 | 94 | 106 | –
Cc1ccc(NC(=O)Nc2ccc(C)c(S(=O)(=O)N(C)C)c2)cc1Cl | 2.9 | 6.2 | 91 | 115 | –
Cc1cccc(NC(=O)Cc2ccccc2Cl)c1 | > 10 | > 10 | – | – | –
Cc1ccc(NC(=O)Nc2ccccc2F)cc1S(=O)(=O)N(C)C | 3.9 | 7.8 | 111 | 72 | –
O=C(Cc1ccccc1Cl)Nc1ccc(Cl)c(C(F)(F)F)c1 | > 10 | – | – | 17 | –
C[C@@H]1O[C@@H](O[C@H]2[C@H](Oc3cc(O)c4c(c3)O[C@H](c3ccc(O)cc3)CC4=O)O[C@H](CO)[C@@H](O)[C@@H]2O)[C@H](O)[C@H](O)[C@H]1O [NARINGIN] | – | – | – | – | EC50 [9]: > 100 µM; EC50 [10]: > 100 µM
Cc1ccc(NC(=O)Nc2cccc(C#N)c2)cc1S(=O)(=O)N(C)C | – | – | 83 | 29 | –
O=C(Cc1ccccc1Cl)Nc1cc(Cl)cc(C(F)(F)F)c1 | > 10 | > 10 | – | – | –
Cc1ccc(NC(=O)Cc2ccc(F)cc2)cc1S(=O)(=O)N(C)C | – | – | – | – | EC50 [1]: 5.2 µM; Efficacy [2]: 107%; EC50 [3]: 3.6 µM; Efficacy [4]: 108%
CN(C)S(=O)(=O)c1cccc(NC(=O)Cc2ccc(Cl)cc2)c1 | – | – | – | – | EC50 [1]: 2.2 µM; Efficacy [2]: 71%; EC50 [3]: 2.3 µM; Efficacy [4]: 64%
O=C(Cc1ccccc1Cl)Nc1cccc(Cl)c1 | > 10 | – | – | 22 | –
